Active and inactive are the calls of the source. The calls are words filed in the database; no cut-off is given here.
Key:
Canis familiaris [1] = experiment: Saluretic activity in the dog measured as concentration of Na+ in urinary excretion (2 animals/dose) at (dose 1.56 mg/Kg, perorally); assay type: functional, Canis lupus familiaris, Urine
Summary of the method: (§1)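 Male beagles trained to rest on a table and to accept stomach tube and catheter. Food withdrawn 24 h before, tap water ad libitum. Bladder emptied by catheter, then 20 mL/kg tap water by stomach tube. Catheterized hourly up to 8 h with 4 mL/kg water orally each time; first 2 h urine served as control. Oral dosing after second catheterization. Pooled 1–6 h urine; Na⁺/K⁺ by flame photometry, Cl⁻ argentometrically.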

Canis familiaris [2] = experiment: Saluretic activity in the dog measured as concentration of Na+ in urinary excretion (2 animals/dose) at (dose 12.5 mg/Kg, perorally); assay type: functional, Canis lupus familiaris, Urine; summary of the method: as §1
Canis familiaris [3] = experiment: Diuretic activity in the dog (2 animals/dose) at (dose 1.56 mg/Kg), when administered perorally; assay type: functional, Canis lupus familiaris, Urine
Summary of the method: (§2)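 Trained male beagles, fasted 24 h with tap water ad libitum. Bladder emptied by catheter, then 20 mL/kg tap water by stomach tube, with 4 mL/kg water at each hourly catheterization up to 8 h. The first 2 h of urine served as control. Oral dosing came after the second catheterization, and 1–6 h urine was pooled. Na⁺ and K⁺ were measured by flame photometry, Cl⁻ argentometrically, in mequiv/kg.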

Canis familiaris [4] = experiment: Diuretic activity in the dog (2 animals/dose) at (dose 12.5 mg/Kg), when administered perorally; assay type: functional, Canis lupus familiaris, Urine; summary of the method: as §2
Canis familiaris [5] = experiment: Saluretic activity in the dog measured as concentration of K+ in urinary excretion (2 animals/dose) at (dose 1.56 mg/Kg, perorally); assay type: functional, Canis lupus familiaris, Urine
Summary of the method: (§3)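 Male beagles trained to the procedures, food withdrawn 24 h before, tap water ad libitum. Bladder emptied by catheter, then 20 mL/kg tap water by stomach tube, plus 4 mL/kg orally at each hourly catheterization up to 8 h. The first 2 h of urine served as control. Compound given orally after the second catheterization. Urine from 1–6 h post-dose pooled; Na⁺ and K⁺ by flame photometry, Cl⁻ argentometrically, in mequiv/kg.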

Canis familiaris [6] = experiment: Salidiuretic activity on the basis of the 1.56 mg/Kg perorally dog assay; compound was found to be highly active; assay type: functional, organism-based; settings: Canis lupus familiaris; Urine
Canis familiaris [7] = experiment: Saluretic activity in the dog measured as concentration of K+ in urinary excretion (2 animals/dose) at (dose 12.5 mg/Kg, perorally); assay type: functional, Canis lupus familiaris, Urine; summary of the method: as §1
Canis familiaris [8] = experiment: Saluretic activity in the dog measured as concentration of Cl - in urinary excretion (2 animals/dose) at (dose 1.56 mg/Kg, perorally); assay type: functional, Canis lupus familiaris, Urine; summary of the method: as §3
Canis familiaris [9] = experiment: Saluretic activity in the dog measured as concentration of Cl - in urinary excretion (2 animals/dose) at (dose 12.5 mg/Kg, perorally); assay type: functional, Canis lupus familiaris, Urine; summary of the method: as §3
Rattus norvegicus [10] = organism: Rattus norvegicus; experiment: Diuretic activity in the rats, determined by a modified Lipschitz test; assay type: functional, Urine
Summary of the method: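 Modified Lipschitz test: rats deprived of water 24 h, grouped in threes of similar weight in diuresis funnels. Oral dose of 50 mg/kg, suspended in 2% starch solution, by stomach tube.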

Rattus norvegicus [11] = organism: Rattus norvegicus; experiment: Saluretic activity in the rat measured as concentration of chloride in urine; assay type: functional
Summary of the method: (§4)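 Rats deprived of food 24 h, water ad libitum, dosed 50 mg/kg by stomach tube as suspension in 2% starch, no extra water load. Groups of three in diuresis funnels; urine over first 5 h collected. Na⁺ and K⁺ by flame photometry, Cl⁻ argentometrically; expressed as mequiv/kg.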

Rattus norvegicus [12] = organism: Rattus norvegicus; experiment: Saluretic activity in the rat measured as concentration of K+ in urine; assay type: functional; summary of the method: as §4
[13] = It is the ratio, measured as saluretic activity in the dog as concentration of Cl- in urinary excretion (dose 1.56 mg/Kg, perorally) to that of (Na+)+(K+); assay type: functional, Urine; summary of the method: as §2
[14] = It is the ratio, measured as saluretic activity in the dog as concentration of Na+ in urinary excretion (dose 1.56 mg/Kg, perorally) to that of K; assay type: functional, Urine; summary of the method: as §2
[15] = It is the ratio, measured as saluretic activity in the dog as concentration of Na+ in urinary excretion (dose 12.5 mg/Kg, perorally) to that of K; assay type: functional, Urine; summary of the method: as §2
[16] = It is the ratio, measured as saluretic activity in the dog as concentration of Cl- in urinary excretion (dose 12.5 mg/Kg, perorally) to that of (Na++K+); assay type: functional, Urine; summary of the method: as §2
Rattus norvegicus [17] = organism: Rattus norvegicus; experiment: Saluretic activity in the rat measured as concentration of Na+ in urine; assay type: functional; summary of the method: as §4
Rattus norvegicus [18] = experiment: Salidiuretic activity on the basis of the 50 mg/kg perorally rat assay; NA means inactive; settings: Urine
Canis familiaris [19] = experiment: Saluretic activity in the dog measured as concentration of Na+ in urinary excretion (2 animals/dose) at (dose 1.56 mg/Kg, po); assay type: functional, Canis lupus familiaris, Urine; summary of the method: as §1
Canis familiaris [20] = experiment: Saluretic activity in the dog measured as concentration of K+ in urinary excretion (2 animals/dose) at (dose 1.56 mg/Kg, po); assay type: functional, Canis lupus familiaris, Urine; summary of the method: as §1
Canis familiaris [21] = experiment: Saluretic activity in the dog measured as concentration of Cl - in urinary excretion (2 animals/dose) at (dose 1.56 mg/Kg, po); assay type: functional, Canis lupus familiaris, Urine; summary of the method: as §3
[22] = It is the ratio, measured as saluretic activity in the dog as concentration of Na+ in urinary excretion (dose 1.56 mg/Kg, po) to that of K; assay type: functional, Urine; summary of the method: as §2
[23] = It is the ratio, measured as saluretic activity in the dog as concentration of Cl- in urinary excretion (dose mg/Kg, po) to that of (Na+)+(K+); assay type: functional, Urine; summary of the method: as §2
Canis familiaris [24] = experiment: Saluretic activity in the dog measured as concentration of Na+ in urinary excretion (2 animals/dose) at (dose 12.5 mg/Kg, po); assay type: functional, Canis lupus familiaris, Urine; summary of the method: as §1
Canis familiaris [25] = experiment: Saluretic activity in the dog measured as concentration of K+ in urinary excretion (2 animals/dose) at (dose 12.5 mg/Kg, po); assay type: functional, Canis lupus familiaris, Urine; summary of the method: as §1
Canis familiaris [26] = experiment: Saluretic activity in the dog measured as concentration of Cl - in urinary excretion (2 animals/dose) at (dose 12.5 mg/Kg, po); assay type: functional, Canis lupus familiaris, Urine; summary of the method: as §3
[27] = It is the ratio, measured as saluretic activity in the dog as concentration of Na+ in urinary excretion (dose 12.5 mg/Kg, po) to that of K; assay type: functional, Urine; summary of the method: as §2
[28] = It is the ratio, measured as saluretic activity in the dog as concentration of Na+ in urinary excretion(dose 1.56 mg/kg, p.o.) to that of K; assay type: functional, Urine; settings: route oral; summary of the method: as §2
[29] = It is the ratio, measured as saluretic activity in the dog as concentration of Cl- in urinary excretion (dose 1.56 mg/Kg, po) to that of (Na+)+(K+); assay type: functional, Urine; summary of the method: as §2
[30] = It is the ratio, measured as saluretic activity in the dog as concentration of Cl- in urinary excretion (dose 12.5 mg/Kg, po) to that of (Na++K+); assay type: functional, Urine; summary of the method: as §2

SMILES | Diuretic activity (Canis familiaris [3]) | Diuretic activity (Canis familiaris [4]) | Diuretic activity (Rattus norvegicus [10]) | Saluretic activity (Rattus norvegicus [11]) | Saluretic activity (Rattus norvegicus [12]) | Saluretic activity (Rattus norvegicus [17]) | Saluretic activity (Canis familiaris [19]) | Saluretic activity (Canis familiaris [20]) | Saldiuretic activity (Canis familiaris [21]) | also measured
NS(=O)(=O)c1cc(S(=O)(=O)[O-])c(NCc2cccs2)cc1Oc1ccccc1.[K+] | 58 ml kg-1 6hr-1 | 78 ml kg-1 6hr-1 | 0.8 mL/kg | 0.6 m equiv 5hr-1 kg-1 | 0.4 m equiv 5hr-1 kg-1 | 0.8 m equiv 5hr-1 kg-1 | – | – | – | Saluretic activity (Canis familiaris [1]): 3.73 m equiv 6hr-1 kg-1; Saluretic activity (Canis familiaris [2]): 6.89 m equiv 6hr-1 kg-1; Saluretic activity (Canis familiaris [5]): 1.03 m equiv 6hr-1 kg-1; Saldiuretic activity (Canis familiaris [6]): Active; Saldiuretic activity (Canis familiaris [7]): 1.47 m equiv 6hr-1 kg-1; Saldiuretic activity (Canis familiaris [8]): 4.45 m equiv 6hr-1 kg-1; Saldiuretic activity (Canis familiaris [9]): 7.84 m equiv 6hr-1 kg-1; Ratio [13]: 0.95; Ratio [14]: 3.6; Ratio [15]: 4.7; Ratio [16]: 0.95; Diuretic activity (Rattus norvegicus [18]): inactive
NS(=O)(=O)c1cc(S(=O)(=O)[O-])c(NCc2ccco2)cc1[S+]([O-])C1CCCCC1.[Na+] (centres undefined) | 48.4 ml kg-1 6hr-1 | – | 1.2 mL/kg | 1.7 m equiv 5hr-1 kg-1 | 1.4 m equiv 5hr-1 kg-1 | 1.3 m equiv 5hr-1 kg-1 | 0.59 m equiv 6hr-1 kg-1 | 0.33 m equiv 6hr-1 kg-1 | 1.27 m equiv 6hr-1 kg-1 | Ratio [22]: 1.8; Ratio [23]: 1.4
NS(=O)(=O)c1cc(S(=O)(=O)[O-])c(NCc2ccco2)cc1S(=O)(=O)c1ccccc1.[K+] | 35.3 ml kg-1 6hr-1 | 59.7 ml kg-1 6hr-1 | 3.6 mL/kg | 9.8 m equiv 5hr-1 kg-1 | 2.6 m equiv 5hr-1 kg-1 | 7.1 m equiv 5hr-1 kg-1 | 0.49 m equiv 6hr-1 kg-1 | 0.25 m equiv 6hr-1 kg-1 | 1.09 m equiv 6hr-1 kg-1 | Saluretic activity (Canis familiaris [24]): 4 m equiv 6hr-1 kg-1; Saluretic activity (Canis familiaris [25]): 0.93 m equiv 6hr-1 kg-1; Saldiuretic activity (Canis familiaris [26]): 5.28 m equiv 6hr-1 kg-1; Ratio [27]: 4.3; Ratio [28]: 2; Ratio [29]: 1.5; Ratio [30]: 1.1
